Measurements pooled from the literature.
Each line is one published result; the experiments were not run side by side.
MAL12: Alpha-glucosidase MAL12 (MAL12, Saccharomyces cerevisiae S288c, UniProt P53341)
ADRA1A: Alpha-1A adrenergic receptor (ADRA1A, Homo sapiens, UniProt P35348)

| Structure (SMILES) | target | effect on | action | method | concentration | inhibition [%] |
| --- | --- | --- | --- | --- | --- | --- |
| C[C@H]1O[C@H](O[C@H]2[C@H](O)[C@@H](O)[C@@H](O[C@H]3[C@H](O)[C@@H](O)C(O)O[C@@H]3CO)O[C@@H]2CO)[C@H](O)[C@@H](O)[C@@H]1N[C@H]1C=C(CO)[C@@H](O)[C@H](O)[C@H]1O (stereo partly shown) | MAL12 | enzyme activity | inhibitor | absorbance | 50 µM | 37.9 |
| CCCCCCCCCCCC(=O)OCC(C)(C)CC1=C(O)C(=O)c2ccccc2C1=O | MAL12 | enzyme activity | inhibitor |  | 50 µM | > 70 |
| O=c1c(O)c(-c2ccc(O)c(O)c2)oc2c(Br)c(O)c(Br)c(O)c12 | MAL12 | enzyme activity | inhibitor | absorbance | 50 µM | 95.8 |
| CC[N+]1(C)CCc2cc(OC)c(OC)c3c2C1Cc1cccc(OC)c1-3 (stereo not shown) | ADRA1A | ligand displacement |  | radioligand | 10 µM | 13 |
| C#Cc1cc(-c2cc(Nc3nc(N[C@@H](C)c4ccc(F)cn4)ncc3Cl)n[nH]2)ccc1C=O | Tyrosine-protein kinase Lyn (LYN, Homo sapiens, UniProt P07948) | enzyme activity | inhibitor |  | 0.2 µM | 89.2 |
| COc1cc2c3c(c1OC)-c1c(OC)ccc(Br)c1CC3N(C)CC2 (stereo not shown) | ADRA1A | ligand displacement |  | radioligand | 10 µM | 95 |
| O=c1cc(-c2ccc(O)cc2)oc2cc(O)cc(O)c12 | MAL12 | enzyme activity | inhibitor | absorbance | 50 µM | 78.6 |
| COc1cc(O)c2c(c1)oc(=O)c1c3cc(O)c(O)cc3oc21 | MAL12 | enzyme activity | inhibitor | absorbance | 128 µM | ~90 |
| COc1cc2c3c(c1OC)-c1c(OC)ccc(Cl)c1CC3N(C)CC2 (racemic) | ADRA1A | ligand displacement |  | radioligand | 10 µM | 99 |
| CCCCCCCCCCCCCCCCCC(=O)OCC(C)(C)CC1=C(O)C(=O)c2ccccc2C1=O | MAL12 | enzyme activity | inhibitor |  | 50 µM | > 70 |
| NC/C(=C\F)COc1cccc(Cn2c(=S)[nH]c(=O)c3[nH]cnc32)c1 | Histamine H2 receptor (HRH2, Homo sapiens, UniProt P25021) | ligand displacement |  | radioligand | 10 µM | < 50 |
| O=c1c(O)c(-c2ccc(O)c(O)c2)oc2cc(O)cc(O)c12 | MAL12 | enzyme activity | inhibitor | absorbance | 50 µM | 98.7 |
| COc1cc2c3c(c1OC)-c1c(OC)ccc(N4CCOCC4)c1CC3N(C)CC2 (stereo not shown) | ADRA1A | ligand displacement |  | radioligand | 10 µM | 65 |
